Screening data as filed in PubChem BioAssay.
Rad51 HR inh: human RAD51 strand exchange inhibitors, primary screen, biochemical, fluorescence | DNA repair protein RAD51 homolog 1 (Homo sapiens), Q06609 | AID 1385, 2008 | inhibition, % at 10 µM | 200,000 compounds, 0.085% hits | hRad51 DNA strand exchange, fluorescence dequenching;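 active = inhibition above 40% at the single screening dose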;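 note: 0% = DMSO control wells and 100% = blanks with heterologous ssDNA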
Target sequence (Q06609 whole entry, looked up): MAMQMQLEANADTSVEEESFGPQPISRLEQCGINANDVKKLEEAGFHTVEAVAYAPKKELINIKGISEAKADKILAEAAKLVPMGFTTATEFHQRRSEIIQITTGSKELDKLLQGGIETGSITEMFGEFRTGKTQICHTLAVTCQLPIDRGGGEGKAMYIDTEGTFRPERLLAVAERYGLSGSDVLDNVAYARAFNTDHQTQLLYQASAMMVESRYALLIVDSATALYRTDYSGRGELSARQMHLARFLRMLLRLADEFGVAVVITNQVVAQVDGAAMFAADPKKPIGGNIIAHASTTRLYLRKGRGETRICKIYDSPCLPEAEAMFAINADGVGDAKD
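Read-out basis: percent inhibition relative to plate controls and blanks / Assay system: human Rad51 nucleoprotein filaments preassembled on unlabelled ssDNA / Timing: filaments 15 min 37 °C, then compound 30 min / Control set: per-plate controls and blanks / Technique: fluorescence dequenching at 485/520 nm / Compound: 10 µM final, single point / Also added: Fluorescein- and BHQ1-tagged 47-mer duplex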
FLuc stim CS: FLuc activators, initial screening, artefact control for FLuc-dependent activation tests, biochemical, ATPlite luminescence | activation factor at 10 µM | 200,000 tested, under 10 active | ATPlite luciferase biochemical, 10 min; 0 = ATP-free wells, 1 = DMSO control | Luciferin 4-monooxygenase (Photinus pyralis), P08659 | AID 1027, 2008;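 active = luciferase activation factor, scaled between plate controls, of at least 2 with compound at 10 µM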
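System: cell-free luciferase reagent; medium: PBS as buffer for the ATP substrate; doses: test compounds dosed from 2 mM stocks in 100% DMSO; incubation: 10 min, room temperature; measured by: luminescence from luciferase reaction; read-out: luciferase activation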
FLuc inhib CS: firefly luciferase enzyme inhibitors, primary screen, artefact control for luciferase-based inhibitor screens, biochemical, luminescence, ATPLite; 10 min; inhibition, % at 10 µM; 200,000 compounds, 1.5% hits; AID 1006, 2008;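 active = inhibition above about 50% when tested at 10 µM, limit read from the data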
STAT1 act: STAT1 signaling activators, primary screen, cell-based, HTS, luciferase reporter; activation (% of control), % at 5.5 µM; NIH 3T3 STAT1-luciferase reporter, IFN-gamma, luminescence; 100% = IFN-gamma alone, no compound; 200,000 compounds, 2.6% hits; AID 932, 2007;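 active = activation above the screen-wide mean activation plus 3 SD, cut at about 130% in these data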;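 note: raw ratio to IFN-gamma control signal so 100% means no change and 0% no light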
APP 5'UTR act: activators of APP 5'UTR luciferase reporter, primary screen, SH-SY5Y cells. SH-SY5Y APP 5'UTR luciferase reporter, luminescence; zero percent = DMSO vehicle wells. activation, % at 2 µM. 190,000 compounds, 1% hits. AID 1276, 2008;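 active = activation above a set limit, based on mean plus 3 SD of controls, cut at about 140% in these data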
NF-kB expr up: activators of NF-kB expression in neurons, primary screen, cell-based, HTS; fold change at 12.5 µM; human neuronal cells, NF-kB reporter expression; active compounds read high; AID 1239, 2008; 190,000 compounds, 1.6% hits; in the data active = fold change above about 3.3
* marks the source's active call; other numbers are inactive results; / = no result shown. Compounds with a hit are over-represented: about 3.9% of the library has one in this group of screens.

SMILES	Rad51 HR inh	FLuc stim CS	FLuc inhib CS	STAT1 act	APP 5'UTR act	NF-kB expr up
Cc1ccc(CN2CCN(/N=C/c3sccc3C)CC2)c(C)c1	18	1	-1	103	9	1
O=[N+]([O-])c1ccc(/C=C/c2ccc3cccc([N+](=O)[O-])c3n2)cc1	10	1	2	112	-12	1.1
COc1ccc(-c2ccc(=O)n(Cc3ccc([N+](=O)[O-])cc3)n2)cc1	-5	1.1	-5	86	-12	0.79
COc1cccc(-c2cc(C(=O)Nn3cnnc3)c3ccccc3n2)c1	-3	0.2	82*	95	-4	1.4
CCN(CC)c1ccc(C(=O)OCc2c(C)noc2C)cc1	-4	1.1	-5	95	0	1.2
CCOC(=O)c1nc(NCCc2ccccc2)sc1C	-6	1	0	132*	15	2.4
CC(OC(=O)CCc1nc2ccccc2c(=O)[nH]1)C(=O)c1ccc(C(C)(C)C)cc1 (stereo not drawn)	7	1	-2	108	20	5.8*
CCc1ccc(Oc2cc(C)nc(N)n2)cc1	-3	0.9	10	132*	77	3.3*
N#C/C(=C\c1ccc([N+](=O)[O-])cc1)c1ccccn1	0	0.8	20	132*	25	2.6
Clc1ccc2nc(-c3ccc(Br)s3)cn2c1	-3	0.2	78*	96	230*	3.5*
C/C(=N\Nc1cccc(C(=O)O)c1)c1ccc(Cl)s1	/	1	-2	135*	86	2.1
CC(C)c1ccc(OCC(=O)NCCO)cc1	-1	0.9	13	105	15	1.1
Cn1nc(Cc2n[nH]c(=S)n2C)c2ccccc2c1=O	13	/	/	/	/	/
C=CCSc1nc2ccccc2n1C(=O)/C=C/c1cc(OC)c(OC)c(OC)c1	/	1	-1	145*	-58	0.7
COc1ccc(NC(=O)/C(=C\c2ccc3c(c2)OCO3)NC(C)=O)cc1	-5	1	-2	94	7	1.1
COc1cccc(-c2csc(NC3OC(=O)c4c3ccc(OC)c4OC)n2)c1 (stereo not drawn)	8	/	/	/	/	/
O=C(Nc1cccc2cccnc12)c1cccc2ccccc12	8	1.1	-7	102	3	1
O=C(O)c1ccc(N2CC3CC(C2)c2cccc(=O)n2C3)c(NC(=S)Nc2ccc(Br)cc2)c1 (stereo not drawn)	4	1	-3	95	12	3.9*
Oc1ccc(-c2cn3ccccc3n2)cc1	-4	/	/	/	/	/
CCN(CC)c1ccc(C=Nc2ccc(N(C)C)cc2)c(O)c1	-58	1	1	130*	79	1.2
Cn1c(NC(=O)c2ccccc2F)c(-c2cccs2)c(=O)c2ccccc21	10	/	/	/	/	/
CCn1c(COc2ccc(=O)n(-c3ccccc3)n2)nnc1SC	2	1.1	-10	98	12	1.2
O=C(Nc1nc(-c2ccc(F)cc2)cs1)c1cnccn1	30	1	-5	95	-1	1.6
O=C1NC(=O)/C(=C/c2cccc(O)c2)N1	-32	/	/	/	/	/
CC(C)Oc1ccc(C(=O)Nc2nnc(SCC(=O)N3CCOCC3)s2)cc1	-3	0	97*	81	88	1.1
SMILES	Rad51 HR inh	FLuc stim CS	FLuc inhib CS	STAT1 act	APP 5'UTR act	NF-kB expr up
O=[N+]([O-])c1ccc2nc(-c3ccccc3[N+](=O)[O-])[nH]c2c1	20	1	0	126	1	2.4
O=C(NCc1ccco1)c1cc2ccc(O)cc2oc1=O	5	0.7	26	90	11	1.2
Cc1ccc(S(=O)(=O)N2CCCC2C(=O)NCc2ccc3c(c2)OCO3)cc1 (stereo not drawn)	2	1.1	-6	96	8	1
O=C(CSc1ccccn1)N1CCc2ccccc21	-2	0.8	22	133*	51	3.5*
Cc1c(C(=O)NN2CCCCC2)nn(-c2ccc(Cl)cc2Cl)c1-c1ccc(I)cc1	-12	1	1	/	/	/
COC(=O)c1cccc2nc3c(C(C)O)cccc3nc12 (stereo not drawn)	-8	/	/	/	/	/
Nc1nc(Nc2ccc(Cl)cc2)nc2ccccc12	-6	0.1	93*	78	115	6*
CCN(CC)CCCN(Cc1cc2cc3c(cc2[nH]c1=O)OCCO3)C(=O)Nc1ccc(F)cc1	4	1	1	103	-13	1.9
COC(=O)c1c(NC(=S)Nc2ccc(C(=O)N3CCOCC3)cc2)sc2c1CCC2	-2	1	1	107	-4	1.1
COc1ccc(NC(=O)CN2C(=O)/C(=C3\SC(=S)N(C4CCS(=O)(=O)C4)C3=O)c3ccccc32)cc1 (stereo not drawn)	19	/	/	/	/	/
O=C(Oc1ccc(-c2nccc(-c3ccccn3)n2)cc1)c1cccc(C(F)(F)F)c1	1	1	-4	79	33	3.4*
CC(=O)C[C@H]1c2cc(F)ccc2S(=O)(=O)N1c1ccc(N(C)C)cc1	1	/	/	/	/	/
Cc1ccc(SCC(=O)Nc2ccc(-c3nc4ccccc4[nH]3)cc2)cc1	-2	1	-2	132*	8	1.4
CC(C)c1ccc2[nH]c3nc(SCC(=O)N4CCOCC4)nnc3c2c1	7	0.6	38	131*	15	1
COc1ccc(N2CCN(c3cnc4ccccc4n3)CC2)cc1	39	1	-3	133*	65	2.2
CCCc1nc(Nc2nc3ccccc3o2)nc(C)c1C(=O)OCC	-4	0.6	44	144*	33	3
O=C(c1ccc(Br)o1)N1CCc2ccccc21	3	0.5	54*	148*	119	4.3*
[O-]/C(=C(\C(=S)Nc1ccc(SC(F)F)cc1)[n+]1ccccc1)c1ccc(Cl)cc1Cl	2	1.1	-8	98	3	4.7*
CCOc1ccc2nc(N3CCC(C(=O)Nc4nnc(CC)s4)CC3)sc2c1	-7	1	4	134*	33	1.7
CSc1nnc(-c2ccc(Cl)cc2Cl)o1	7	0.8	21	125	29	1.4
CC(=O)c1cccc(NC(=O)CN(c2ccc(C)cc2)S(=O)(=O)c2cccc3nonc23)c1	/	1	-2	108	14	0.63
CCOc1ccccc1OCCCC(=O)Nc1nc2ccccc2[nH]1	4	1.1	-5	108	11	1
O=C(c1ccncc1)N(c1ccc2oc3c(c2c1)CCCC3)S(=O)(=O)c1ccc(F)cc1	7	1.1	-7	105	6	0.87
